From ChEMBL document CHEMBL1156197, “Design, synthesis and evaluation of novel 2-thiophen-5-yl-3H-quinazolin-4-one analogues as inhibitors of transcription factors NF-kappaB and AP-1 mediated transcriptional activation: Their possible utilization as anti-inflammatory and anti-cancer agents” (Bioorg Med Chem, 2010) come the findings set out here.

The structures appear in SMILES notation. The source made the active and inactive calls. The calls are words filed in the database; no cut-off is given here.

One data set deals with PC-3. As to the kind of experiment: Cytotoxicity against human PC3 cells. In kind it is functional, cell-based.
The subject of another data set is TCC-SUP. As to the kind of experiment: Cytotoxicity against human TCCSUP cells. In kind it is functional, cell-based.
For data set [1], the target named is Transcription factor Jun (Homo sapiens) (UniProt P05412). As to the kind of experiment: Inhibition of AP-1 expressed in HEK293 cells assessed as PMA-stimulated transcriptional activation at 10 uM treated 24 hrs before PMA challenge measured after 20 to 24 hrs by luciferase reporter gene assay. The format is cell-based. In a few lines:
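HEK-293 cells stably carrying a minimal-promoter luciferase construct with tandem AP-1 elements (TGACTAA) were plated at 5 × 10⁴ cells/well and held 24 h at 37 °C in 5% CO₂. Compounds in 0.1% DMSO (10 µM–1 nM) were added to replicate wells for 24 h. Cells were then stimulated with PMA for 20–24 h and read with Bright-Glo luminescence. Mean RLU was normalized to the maximal control; IC50 came from a six-point dose response.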

Data set [2] in a line: Inhibition of NF-kappaB expressed in HEK293 cells assessed as inhibition of TNF-alpha-stimulated transcriptional activation treated 24 hrs before TNFalpha challenge measured after 20 to 24 hrs by luciferase reporter gene assay. In kind it is cell-based. In a few lines: (§1)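 Compounds in 0.1% DMSO (10 µM–1 nM) were added to replicate wells for 24 h. Cells were then stimulated with TNF-α for 20–24 h and read with Bright-Glo luciferase. Mean RLU was normalized to the maximal control; IC50 came from a six-point dose response.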

Data set [3] concerns HEK293. The experiment in a line: Inhibition of NF-kappaB expressed in HEK293 cells assessed as inhibition of TNF-alpha-stimulated transcriptional activation at 10 uM treated 24 hrs before TNFalpha challenge measured after 20 to 24 hrs by luciferase reporter gene assay. In kind it is cell-based. The essentials:
as §1

The next data set relates to LNCaP. The experiment in a line: Cytotoxicity against human LNCAP cells. The format is functional, cell-based.
For another data set, the system named is Rattus norvegicus. As to the kind of experiment: Antiinflammatory activity against carrageenan-induced paw edema in Sprague-Dawley rat assessed as reduction in paw volume at 50 mg/kg, po dosed 1 hr before carrageenan challenge measured after 3 hrs by plethysmometry. The format is functional. Details: scale not given: the % may be the effect or the level left.

In another data set the test system is Mus musculus. The experiment in a line: Inhibition of LPS-stimulated NF-kappaB activation in transgenic FVB mouse assessed as decrease in NF-kappaB activity at 50 mg/kg, po QD for 3 days before LPS challenge measured after 3 hrs by bioluminescence based luciferase reporter gene assay relative to control. In kind it is functional. Details: scale not given: the % may be the effect or the level left.

The test system of data set [4] is HEK293. The experiment in a line: Cytotoxicity against TNF-alpha-stimulated HEK293 cells at 10 uM treated 24 hrs before TNFalpha challenge measured after 20 to 24 hrs. Particulars: human, hek293, 10 µM. In kind it is cell-based.

Chain of Transcription factor Jun (Homo sapiens) (P05412 whole entry): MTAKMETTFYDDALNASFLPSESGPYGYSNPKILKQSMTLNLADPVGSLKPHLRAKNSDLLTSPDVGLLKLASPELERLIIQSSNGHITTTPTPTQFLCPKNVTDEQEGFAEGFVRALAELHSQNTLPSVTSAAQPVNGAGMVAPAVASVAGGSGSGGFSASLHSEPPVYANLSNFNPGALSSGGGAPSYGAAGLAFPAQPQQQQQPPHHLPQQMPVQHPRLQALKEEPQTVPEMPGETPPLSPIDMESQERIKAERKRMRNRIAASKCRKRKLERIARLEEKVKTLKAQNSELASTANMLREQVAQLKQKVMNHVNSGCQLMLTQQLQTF

Take `CC(=O)c1ccc(-n2c(-c3cc(-c4ccncc4)c(N4CCOCC4)s3)nc3ccccc3c2=O)cc1`: the result with PC-3, with TCC-SUP and in the data set with LNCaP was Active. Besides, the inhibition in data set [1] was found to be 84%; in the data set with HEK293 [3], 66%. In addition, the IC50 in data set [2] came to 10 µM. Further, the Activity in the data set on Rattus norvegicus is recorded as 81%; with Mus musculus, 43%; in the data set on HEK293 [4], “Non-toxic”.
